In ChEMBL document CHEMBL4765236, “Insights into the Antimicrobial Activity and Cytotoxicity of Engineered α-Helical Peptide Amphiphiles” (J Med Chem, 2016):
The source made the active and inactive calls. The rule behind the calls is not given here.

Key:
[1] = system: Escherichia coli; assay: Antibacterial activity against Escherichia coli ATCC 35150 assessed as bacterial growth inhibition incubated for 18 to 24 hrs by microtiter broth dilution method; assay type: functional; settings: time 18-24 hrs
In short: (§1)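 Log-phase cells (grown overnight at 37 °C, subcultured in MHB) diluted to 10^5 CFU/mL in MHB and mixed 1:1 with serial peptide dilutions prepared in 0.01% acetic acid/0.2% BSA. Incubated 37 °C for 18-24 h. MIC is the lowest concentration giving no growth by OD492. Reported as the average of 3-5 independent experiments.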

[2] = system: Salmonella paratyphi; assay: Antibacterial activity against Salmonella paratyphi A CICC 20501 assessed as bacterial growth inhibition incubated for 18 to 24 hrs by microtiter broth dilution method; assay type: functional, Salmonella enterica subsp. enterica serovar Paratyphi A; settings: Salmonella enterica, time 18-24 hrs
In short: (§2)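 Log-phase bacteria grown at 37 °C in MHB, diluted to 10^5 CFU/mL, mixed 1:1 with serial peptide dilutions (peptide diluted in 0.01% acetic acid, 0.2% BSA); 37 °C for 18-24 h. MIC read by OD492 as lowest concentration giving no growth; mean of 3-5 independent experiments.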

[3] = system: Salmonella enterica subsp. enterica serovar Paratyphi B; assay: Antibacterial activity against Salmonella paratyphi B CICC 21495 assessed as bacterial growth inhibition incubated for 18 to 24 hrs by microtiter broth dilution method; assay type: functional; settings: time 18-24 hrs; in short: as §2
[4] = system: Salmonella paratyphi; assay: Antibacterial activity against Salmonella paratyphi C CICC 21512 assessed as bacterial growth inhibition incubated for 18 to 24 hrs by microtiter broth dilution method; assay type: functional; settings: Salmonella enterica, time 18-24 hrs; in short: as §2
[5] = system: Vibrio parahaemolyticus; assay: Antibacterial activity against Vibrio parahaemolyticus CICC 21617 assessed as bacterial growth inhibition incubated for 18 to 24 hrs by broth dilution method; assay type: functional; settings: time 18-24 hrs; in short: as §1
[6] = system: Staphylococcus aureus; assay: Antibacterial activity against Staphylococcus aureus ATCC 29213 assessed as bacterial growth inhibition incubated for 18 to 24 hrs by microtiter broth dilution method; assay type: functional; settings: time 18-24 hrs; in short: as §1
[7] = system: Staphylococcus aureus; assay: Antibacterial activity against Staphylococcus aureus GIM 1.160 assessed as bacterial growth inhibition incubated for 18 to 24 hrs by microtiter broth dilution method; assay type: functional; settings: time 18-24 hrs; in short: as §1
[8] = system: Bacillus pumilus; assay: Antibacterial activity against Bacillus pumilus CMCC 63202 assessed as bacterial growth inhibition incubated for 18 to 24 hrs by microtiter broth dilution method; assay type: functional; settings: time 18-24 hrs; in short: as §1
[9] = system: Candida albicans; assay: Antifungal activity against Candida albicans ATCC 10231 assessed as fungal growth inhibition incubated for 18 to 24 hrs by microtiter broth dilution method; assay type: functional; settings: time 18-24 hrs; in short: as §1
[10] = system: Erythrocyte; assay: Hemolytic activity against human red blood cells assessed as concentration required to cause 10% hemoglobin release measured after 1 hr by microplate reader analysis; assay type: ADME, cell-based
In short: (§3)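 Fresh heparinized human RBCs washed three times in 10 mM PBS pH 7.4 and resuspended to about 1% (v/v) (5.4 × 10^8 cells/mL). Mixed 1:1 with peptide in PBS for 1 h at 37 °C, then centrifuged. Supernatant hemoglobin read at A540. PBS set as 0% and 0.1% Triton X-100 as 100% hemolysis. MHC is the concentration causing 10% hemolysis.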

[11] = Therapeutic index, ratio of MHC10 for human RBC to geometric mean of peptide MIC for Staphylococcus aureus ATCC 29213; assay type: toxicity; settings: human red blood cells (RBC), pooled result: one value given for 9 cell lines, strains, targets or settings, read-out: TI
In short: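 Therapeutic index = MHC (peptide concentration giving 10% hemolysis of human RBCs, 1 h, 37 °C, A540) divided by geometric mean of MICs from broth microdilution (10^5 CFU/mL in MHB, 37 °C, 18-24 h, OD492).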

[12] = system: Escherichia coli; assay: Antibacterial activity against Escherichia coli O157:H7 CICC 21530 assessed as bacterial growth inhibition incubated for 18 to 24 hrs in presence of 150 mM NaCl by microtiter broth dilution method (reference value: 0.85 to > 71.5 uM); assay type: functional; settings: time 18-24 hrs
[13] = system: Escherichia coli; assay: Antibacterial activity against Escherichia coli O157:H7 CICC 21530 assessed as bacterial growth inhibition incubated for 18 to 24 hrs in presence of 4.5 mM KCl by microtiter broth dilution method (reference value: 0.85 to > 71.5 uM); assay type: functional; settings: time 18-24 hrs
[14] = system: Escherichia coli; assay: Antibacterial activity against Escherichia coli O157:H7 CICC 21530 assessed as bacterial growth inhibition incubated for 18 to 24 hrs in presence of 6 mM NH4Cl by microtiter broth dilution method (reference value: 0.85 to > 71.5 uM); assay type: functional; settings: time 18-24 hrs
[15] = system: Escherichia coli; assay: Antibacterial activity against Escherichia coli O157:H7 CICC 21530 assessed as bacterial growth inhibition incubated for 18 to 24 hrs in presence of 1 mM MgCl2 by microtiter broth dilution method (reference value: 0.85 to > 71.5 uM); assay type: functional; settings: time 18-24 hrs
[16] = system: Escherichia coli; assay: Antibacterial activity against Escherichia coli O157:H7 CICC 21530 assessed as bacterial growth inhibition incubated for 18 to 24 hrs in presence of 2 mM CaCl2 by microtiter broth dilution method (reference value: 0.85 to > 71.5 uM); assay type: functional; settings: time 18-24 hrs
[17] = system: Cell membrane; assay: Induction of cell membrane depolarization in Escherichia coli O157:H7 CICC 21530 assessed as increase in fluorescence intensity at 0.5 to 2 times MIC preincubated for 90 mins followed by KCl addition and measured after 15 to 30 mins by DiSC3-5 staining based fluorescence spectroscopic technique; assay type: subcellular; settings: time 105-120 min
[18] = system: RAW264.7; assay: Antiinflammatory activity against mouse RAW264.7 cells assessed as inhibition of LPS-induced nitric oxide production measured after 24 hrs by Griess reagent based ELISA; assay type: functional, cell-based; settings: dose 0.5-64 µM
In short: (§4)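 RAW264.7 cells plated at 1-2 × 10^5 cells/mL and stimulated with 500 ng/mL LPS with or without peptide (0.5-64 µM) for 24 h at 37 °C. Controls were untreated cells and LPS alone. TNF-α in the supernatant measured by ELISA. NO measured by Griess reagent (1% sulfanilamide, 0.1% naphthylethylenediamine, 5% phosphoric acid).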

[19] = system: RAW264.7; assay: Antiinflammatory activity against mouse RAW264.7 cells assessed as inhibition of LPS-induced TNF-alpha production at 0.5 to 64 uM measured after 24 hrs by […] ELISA; assay type: functional, cell-based; settings: dose 0.5-64 µM; in short: as §4
[20] = system: Staphylococcus aureus; assay: Antibacterial activity against Staphylococcus aureus ATCC 29213 assessed as bacterial growth inhibition incubated for 18 to 24 hrs in presence of 6 mM NH4Cl by microtiter broth dilution method (reference value: 0.43 to > 71.5 uM); assay type: functional; settings: time 18-24 hrs
[21] = system: Erythrocyte; assay: Hemolytic activity against human red blood cells assessed as hemoglobin release at 64 uM measured after 1 hr by microplate reader analysis; assay type: ADME, cell-based; in short: as §3
[22] = system: HepG2; assay: Induction of cell cycle arrest in human HepG2 cells assessed as accumulation at S phase at 32 uM incubated for 24 hrs by annexin-V/FITC staining-based FACS flow cytometry analysis (reference value: 20.51 %); assay type: functional
[23] = system: HepG2; assay: Induction of cell cycle arrest in human HepG2 cells assessed as accumulation at G2/M phase at 64 uM incubated for 24 hrs by annexin-V/FITC staining-based FACS flow cytometry analysis (reference value: 28.75 %); assay type: functional
[24] = system: Escherichia coli; assay: Induction of morphological changes in Escherichia coli O157:H7 CICC 21530 assessed as membrane creeping at 1 times MIC after 60 mins by SEM analysis; assay type: functional, organism-based

With H-WGRAFSAGVHRLARGGRG-NH2 the MIC [1] was > 67 µM, the MIC [2] was 33.5 µM and the MIC [3] was > 67 µM. The MIC [4] was > 67 µM, the MIC [5] was > 67 µM and the MIC [6] was > 67 µM. The MIC [7] was > 67 µM, the MIC [8] was > 67 µM and the MIC [9] was > 67 µM. The MHC10 [10] was > 67.01 µM, the selectivity ratio [11] was 1.26 and the MIC [12] was > 67 µM. For the same substance, the MIC [13] was 4.19 µM, the MIC [14] was 8.35 µM and the MIC [15] was 67 µM. The MIC [16] was > 67 µM, the Activity [17] was “Active” and the Activity [18] was “Dose-dependent effect”. For the same substance, the Activity [19] was “Active”, the MIC [20] was > 67 µM and the Activity [21] was “Non-Toxic”.

Work on H-WGRAFRRGVRRLARGGRR-NH2 yielded an MIC [1] of 29.3 µM, an MIC [2] of 7.33 µM and an MIC [3] of 3.67 µM. The MIC [4] was 7.33 µM, the MIC [5] was 29.3 µM and the MIC [6] was 14.7 µM. For the same substance, the MIC [7] was 7.33 µM, the MIC [8] was > 58.6 µM and the MIC [9] was 29.3 µM. The MHC10 [10] was > 58.64 µM, the selectivity ratio [11] was 8 and the MIC [12] was 14.7 µM. The MIC [13] was 3.67 µM, the MIC [14] was 3.67 µM and the MIC [15] was 3.67 µM. The MIC [16] was 7.33 µM, the Activity [17] was “Active” and the Activity [18] was “Dose-dependent effect”. The Activity [19] was “Active”, the MIC [20] was 7.33 µM and the Activity [21] was “Non-Toxic”.

With H-WGEAFSAGVHRLANGGNG-NH2 the MIC [1] was > 71.2 µM, the MIC [2] was > 71.2 µM and the MIC [3] was > 71.2 µM. The MIC [4] was > 71.2 µM, the MIC [5] was > 71.2 µM and the MIC [6] was > 71.2 µM. For the same substance, the MIC [7] was > 71.2 µM, the MIC [8] was > 71.2 µM and the MIC [9] was > 71.2 µM. For the same substance, the MHC10 [10] was > 71.15 µM, the selectivity ratio [11] was 1 and the MIC [12] was > 71.2 µM. The MIC [13] was > 71.2 µM, the MIC [14] was > 71.2 µM and the MIC [15] was > 71.2 µM. For the same substance, the MIC [16] was > 71.2 µM, the Activity [17] was “Active” and the Activity [18] was “Dose-dependent effect”. For the same substance, the Activity [19] was “Active”, the Activity [22] was 25.26% and the Activity [23] was 30.85%. The MIC [20] was > 71.2 µM, the Activity [21] was “Non-Toxic” and the Activity [24] was “Active”.

Substance H-WGRAFRRLVRRLARGLRR-NH2 has an MIC [1] of 13.9 µM, an MIC [2] of 3.49 µM and an MIC [3] of 6.97 µM. For the same substance, the MIC [4] was 3.49 µM, the MIC [5] was 13.9 µM and the MIC [6] was 3.49 µM. It also gave an MIC [7] of 1.74 µM, an MIC [8] of 55.8 µM and an MIC [9] of 13.9 µM. For the same substance, the MHC10 [10] was > 55.78 µM, the selectivity ratio [11] was 11.8 and the MIC [12] was 13.9 µM. The MIC [13] was 3.49 µM, the MIC [14] was 3.49 µM and the MIC [15] was 6.97 µM. The MIC [16] was 13.9 µM, the Activity [17] was “Active” and the Activity [18] was “Dose-dependent effect”. The Activity [19] was “Active”, the MIC [20] was 1.74 µM and the Activity [21] was “Non-Toxic”.
